# Bioassay records as filed in PubChem.
# Yeast life ext: compounds extending yeast replicative lifespan, primary screen, S. cerevisiae, OD615; S. cerevisiae growth with nicotinamide; deaD strain in restrictive glucose medium; inhibition of the nicotinamide effect, % at 10 µM; actives 0.68% (n = 130,000); AID 775, 2007;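 active means inhibition above a set limit, placed 3 SD over the median of all compounds, cut at about 26% in these data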;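 further: 0% = nicotinamide-treated wells and 100% = cells grown without nicotinamide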
#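 Test system – modified budding yeast, DeaD strain · Compound – single dose 10 µM compound, 0.25% DMSO · Times – culture preincubation 4 h, compound exposure 48 h, both 30 °C · Detection – optical density (absorbance) at 615 nm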
# Measles CPE: compounds protecting cells from measles virus cytopathic effect, primary screen, measles RdRp inhibitor project, single point, MLSMR library, absorbance. Measles virus-infected cells, CPE protection. protection (pct of control), % at 4 µM. actives 1.5% (n = 140,000). AID 841, 2007; in the data active means protection mostly above about 24%, no sharp cut-off; inactive means mostly below about 26%
# RAM network inh: inhibitors of the yeast RAM network, primary screen, dse1pr::URA3 reporter, 5-FOA selection; S. cerevisiae dse1pr::URA3 reporter, 5-FOA growth OD615, 2 d; analog-sensitive cbk1-as2 kinase mutant strain; inhibition, % at 50 µM; actives 1.8% (n = 190,000);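 active means inhibition above a set limit, 3 SD over mean compound inhibition, cut at about 8.4% in these data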;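 further: 0% = DMSO-only wells with no growth and 100% = 10 µM 1-NA-PP1 full growth; inhibition rescues growth on 5-FOA so higher OD means more RAM inhibition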
# WT yeast gro inh: growth inhibition of WT strain, primary screen, mitochondrial fusion inhibitor project, WT and mutant strains, chemical genetic; mitochondrial fusion phenotypic screen; inhibition, % at 10 µM; actives 2.1% (n = 190,000); in the data active means inhibition above about 58%; tested in S. cerevisiae
# hDAT+cocaine: changed hDAT dopamine uptake under cocaine IC80, either direction, primary screen, cocaine antagonist project, cell-based, LLC-PK1 hDAT, [14C]-dopamine uptake, MLSMR. LLC-PK1 hDAT cells, [14C]-dopamine uptake with cocaine IC80; actives deviate in either direction. Sodium-dependent dopamine transporter (Homo sapiens), Q01959. actives 1.3% (n = 110,000). B-score at 10 µM;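 active means Z score or B-score, a plate-position-corrected score, falls beyond the plate's 99.7% confidence bounds, in either direction; inactive means both scores lie inside the 99.7% bounds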;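 further: scored against the spread of the other compound wells on the same plate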
# Target sequence (Q01959 whole entry, looked up): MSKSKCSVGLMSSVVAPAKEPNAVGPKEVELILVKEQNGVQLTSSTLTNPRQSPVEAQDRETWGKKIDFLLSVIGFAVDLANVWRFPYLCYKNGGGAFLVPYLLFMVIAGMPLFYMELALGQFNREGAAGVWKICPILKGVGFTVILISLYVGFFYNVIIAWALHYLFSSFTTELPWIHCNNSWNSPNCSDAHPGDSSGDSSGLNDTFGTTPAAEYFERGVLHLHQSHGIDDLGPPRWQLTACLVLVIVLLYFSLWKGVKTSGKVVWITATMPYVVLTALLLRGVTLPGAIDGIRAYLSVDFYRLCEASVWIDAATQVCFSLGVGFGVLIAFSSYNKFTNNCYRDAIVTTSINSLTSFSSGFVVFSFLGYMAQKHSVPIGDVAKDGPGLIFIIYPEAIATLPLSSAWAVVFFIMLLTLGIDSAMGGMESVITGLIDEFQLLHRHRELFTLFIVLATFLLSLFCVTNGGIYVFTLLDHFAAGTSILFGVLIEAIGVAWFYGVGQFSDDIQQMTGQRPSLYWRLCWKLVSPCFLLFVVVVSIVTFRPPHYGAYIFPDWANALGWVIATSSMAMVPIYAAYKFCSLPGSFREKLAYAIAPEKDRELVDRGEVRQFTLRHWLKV
# BB579 growth dn: growth inhibitors of yeast BB579 in restrictive medium, primary screen, yeast lifespan-shortening project, S. cerevisiae. inhibition, % at 10 µM. actives 0.51% (n = 140,000). AID 804, 2007. OD615, 48 h;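 active means inhibition above a set limit, 3 SD over the mean compound inhibition, cut at about 44% in these data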
#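 test system = yeast BB579 (DeaD) | buffer or medium = restrictive CSMM-D medium | doses = single compound dose of 10 µM, 0.25% DMSO final | times = 4 h preincubation and 48 h exposure at 30 °C | technique = culture absorbance at 615 nm | benchmarks = amphotericin B 10 µg/mL, positive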
# Numbers without * were called inactive; . = no result shown. Compounds with a hit are over-represented: about 6.1% of the library has one in this group of screens.
SMILES,Yeast life ext,Measles CPE,RAM network inh,WT yeast gro inh,hDAT+cocaine,BB579 growth dn
O=C(OCc1cccc([N+](=O)[O-])c1)c1ccc2ccccc2n1,.,.,9.6*,1,.,.
C/C(Cl)=C\Cn1c(Nc2ccccc2)nc2c1c(=O)n(C)c(=O)n2C,-13,25*,4,10,-0.22,-38
Cc1cc(NC(=O)CN2CCC(C)CC2)no1,.,.,-1,-2,.,.
COc1ccc(N2CCN(C(=O)CSc3nnc4c(C)cc5ccc(C)c(C)c5n34)CC2)cc1,-20,50*,0,10,-0.017,-35
CCc1cccc(C)c1NC(=S)NCc1ccc2[nH]c(C)cc2c1,-2,4,5,18,-0.55,54*
CCC(C)/C(C)=N/NC(=O)c1ccc(COc2ccc(Cl)c(C)c2)cc1 (stereo not given),-8,13,0,72*,.,97*
CCc1nnc(NC(=O)Nc2ccccc2OC)s1,-8,7,1,59*,-0.99,-3
CCC(=O)Nc1ccccc1Sc1ncnc2scc(-c3ccccc3)c12,62*,13,3,14,.,-33
COc1ccccc1OC(=O)c1ccc(S(=O)(=O)N(C)C)cc1,-3,44*,-1,-16,0.58,-52
O=C(CSc1nc2ccccc2s1)Nc1ccc2c(c1)oc1ccccc12,-3,26*,4,-6,.,-33
CN(c1ccccc1)S(=O)(=O)c1cccc(NC(=O)Nc2ccc(Cl)cc2C#N)c1,2,25*,1,-7,.,-33
COc1ccc(OCc2nnc(SCC(=O)c3ccccc3)o2)cc1,.,.,1,5,.,.
CCOC(=O)N1CCC(NC(=O)CSCc2cnn(-c3ccccc3)c2-n2cccc2)CC1,-19,35,0,24,3.2*,3
COC(=O)COc1ccc(S(=O)(=O)Nc2cc(OC)ccc2OC)cc1,-22,2,-1,12,0.53,2
CCCC(=O)N1N=C(c2ccccc2)CC1c1cn(C)c2ccccc12 (stereo not given),11,15,4,55,.,-42
CCC(/C=C1\Sc2ccc(OC)cc2N1CCO)=C\c1sc2ccc(OC)cc2[n+]1CCO,7,7,2,84*,.,-32
CC(C)CNC(=O)COc1ccc(Sc2ccc(OCC(=O)NCC(C)C)cc2)cc1,0,13,5,-9,.,-9
O=C1CCC(=O)N1c1ccc(S(=O)(=O)N2CCCC2)cc1,.,.,-1,0,.,.
Cc1ccc(-c2csc3ncnc(NS(=O)(=O)c4ccc(Cl)cc4)c23)cc1,6,25,9.2*,19,.,-32
CCOC(=O)C(NC(C)=O)(Nc1ccc(S(N)(=O)=O)cc1)C(F)(F)F (stereo not given),2,29,0,9,.,-8
Cc1ccc2c(c1)c1c(n2C)-c2[nH]ncc2CC1,.,17,2,96,0.93,99*
O=c1c(Cl)c(NCc2ccccc2)cnn1C12CC3CC(CC(C3)C1)C2,7,4,1,-13,.,-46
CC1(C)Nc2ccccc2N(CCC(=O)N2CCOCC2)C1=O,-3,2,1,0,1.6*,-7
Cc1nc2ccc(NS(=O)(=O)c3c(C)c(C)cc(C)c3C)cc2s1,8,5,2,15,-0.63,-39
CCOC(=O)N1CCC(NC(=O)c2cc(-c3ccc(F)cc3)[nH]c2C)CC1,-11,10,2,67*,.,-34
SMILES,Yeast life ext,Measles CPE,RAM network inh,WT yeast gro inh,hDAT+cocaine,BB579 growth dn
O=C(NCc1cccnc1)c1ccccc1CCc1ccccc1,.,.,1,1,.,.
Cc1ccc(NC(=O)CSc2nc(C)c(C)c(C)n2)c([N+](=O)[O-])c1,4,5,8.5*,-7,.,-32
Cc1cccc(NC(=O)C(=O)NCC2CCCO2)c1 (stereo not given),.,.,1,-7,.,.
COc1cc(CNCCNC(=O)c2nonc2N)ccc1OCc1ccc(Cl)cc1,.,.,1,9,.,.
C=C(C)CNC(=S)Nc1cccc(S(=O)(=O)NC2=NCCC2)c1,.,.,0,-12,.,.
O=C(CCc1ccccc1)NNC(=O)c1ccc(F)cc1,.,.,0,5,.,.
